Reference: ChEMBL document CHEMBL4477178, “Biflorin, Isolated from the Flower Buds of Syzygium aromaticum L., Suppresses LPS-Induced Inflammatory Mediators via STAT1 Inactivation in Macrophages and Protects Mice from Endotoxin Shock” (J Nat Prod, 2016)

Experiments:
RAW264.7 [1] = assay: Antiinflammatory activity in mouse RAW264.7 cells assessed as inhibition of LPS-induced PGE2 production preincubated for 1 hr followed by LPS challenge for 24 hrs by ELISA method; format: functional, cell-based
Procedure, shortened: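 RAW 264.7 cells in DMEM with 10% FBS, plated at 2 × 10^5 cells/mL and incubated overnight. Pretreated with compound (15, 30 or 60 μM) for 1 h, then LPS 10 ng/mL for 24 h. PGE2 measured by competitive colorimetric ELISA, TNF-α and IL-6 by ELISA, in diluted medium. NS-398 3 μM as positive control for PGE2. Mean ± SD, three independent experiments; IC50 given for PGE2.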

RAW264.7 [2] = assay: Antiinflammatory activity in mouse RAW264.7 cells assessed as inhibition of LPS-induced nitric oxide production preincubated for 1 hr followed by LPS challenge for 24 hrs by Griess assay; format: functional, cell-based
Procedure, shortened: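 RAW 264.7 cells plated at 2 × 10^5 cells/mL and incubated overnight. Compound given at 15, 30 or 60 μM for 1 h, then LPS 10 ng/mL for 24 h. Nitrite in the medium measured by Griess reagent (10 min, room temperature, A540) against a NaNO2 standard. L-NIL 20 μM as positive control; IC50 derived; three independent experiments.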

Rattus norvegicus [3] = assay: Antiinflammatory activity in Sprague-Dawley rat assessed as reduction in carrageenan induced paw edema at 100 mg/kg, po administered 1 hr before carrageenan challenge measured at 3 hrs post challenge; format: functional
Procedure, shortened: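 Carrageenan paw edema in SD rats: ibuprofen 100 mg/kg p.o. as reference. Carrageenan (1% in saline, 0.1 mL) injected into the right hind paw. Volume measured by plethysmometer at 1, 3 and 5 h; seven rats per group.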

Rattus norvegicus [4] = assay: Antiinflammatory activity in Sprague-Dawley rat assessed as inhibition of croton oil-induced ear edema at 100 mg/kg, po administered 1 hr before croton oil challenge measured after 3 hrs post challenge; format: functional
Procedure, shortened: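 Croton-oil ear edema in male SD rats: ibuprofen 100 mg/kg p.o. given as reference. Croton oil (5% in 100 μL acetone) applied to the right ear, acetone to the left. Thickness of 6 mm ear punches measured 3 h after application; seven rats per group.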

Compound | IC50 (RAW264.7 [1]) | IC50 (RAW264.7 [2]) | inhibition in vivo at 100 mg/kg (Rattus norvegicus [3]) | inhibition in vivo at 100 mg/kg (Rattus norvegicus [4])
Cc1cc(=O)c2c(O)cc(O)c([C@@H]3O[C@H](CO)[C@@H](O)[C@H](O)[C@H]3O)c2o1 | 46 µM | > 60 µM | – | –
CC(C)Cc1ccc(C(C)C(=O)O)cc1 (centres undefined) [IBUPROFEN] | – | – | 68% | 78.2%
